Consider six compounds from ChEMBL document CHEMBL1127449, “An investigation of desferrithiocin metabolism” (J Med Chem, 1994).

For orientation: half-life means the time in which the quantity being followed falls by half.

What all share (format): ADME
The nature of data set [1]: Tested for the half life period at the pH of 2.5. The settings on record: pH 2.5. The gist of the method:
(§1)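 Hydrolysis followed by HPLC at 37 °C: 2 mM solutions in phosphate mobile phase B with 4 mM 2,6-lutidine as internal standard, pH set to 2.5 or 7.2 with HCl or KOH. Reverse-phase gradient of acetonitrile/mobile phase B, detection at 250 nm. Half-life derived from disappearance over time. For fast pH 7.2 conversion, acidic solution brought to 7.2 then back to 2.5 (<1 min).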

A short description of data set [2]: Tested for the half life period at the pH of 7.2. As to conditions: pH 7.2. The gist of the method:
as §1

Data set [3] can be described thus: Tested for the half life period at the pH of 2.5; Stable. As to conditions: pH 2.5. The gist of the method: as §1
Data set [4] is described as follows: Tested for the half life period at the pH of 7.2; Stable. As to conditions: pH 7.2. The gist of the method: as §1

For `N[C@@H](CSC(=O)c1ccccc1O)C(=O)O`, the half-life in data set [1] is 4.18 h; in data set [2], < 1 min.
On to `O=C(N[C@@H](CS)C(=O)O)c1ccccc1O`, for which the T1/2 entry in data set [3] and in data set [4] was “Stable” throughout.
In turn, `O=C(O)[C@@H]1CSC(c2ncccc2O)=N1` had a half-life in data set [1] of 8.74 h. Moreover, the T1/2 result in data set [4] was “Stable”.
The matching figures for `O=C(O)[C@@H]1CSC(c2ccccc2O)=N1`: 31.7 h and “Stable”.
The matching figures for `C[C@]1(C(=O)O)CSC(c2ncccc2O)=N1` [DESFERRITHIOCIN]: 18.6 h and “Stable”.
In the case of “deaza-desmethyl-DFT complex with iron (III)”, the T1/2 is > 480 h in data set [1] and “Stable” in data set [4].
